The list is not random: actives were taken first. Their share in the collection is about 3.6%.
ATG4B inhibitor: ATG4B (human) cysteine protease inhibition; inhibition, % at 8.33 µM; ATG4B cleavage of LC3-PLA2, NBD-HPC fluorescence, 1 h; Q9Y4P1; 340,000 tested, 0.51% active; in the data active = inhibition above about 40%
NadD block: inhibitors of Staphylococcus aureus NadD. purified NadD enzyme, colorimetric absorbance read-out. AID 602399. 360,000 tested, 0.78% active. inhibition, % at 20 µM; in the data active = inhibition above about 26%
SENP1 inh: blocks the human SENP1 SUMO protease catalytic domain. inhibition, % at 10 µM. recombinant SENP1 catalytic domain, CyPet-SUMO1-YPet FRET cleavage. 360,000 tested, 0.21% active;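 active = inhibition at least 30% at 10 µM, raw YFP signal under a set limit, fluorescence ratio 0.5 to 1.5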;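 also: 0% = enzyme with DMSO and 100% = no enzyme wells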
Target sequence (Q9P0U3 419-644 limits assumed): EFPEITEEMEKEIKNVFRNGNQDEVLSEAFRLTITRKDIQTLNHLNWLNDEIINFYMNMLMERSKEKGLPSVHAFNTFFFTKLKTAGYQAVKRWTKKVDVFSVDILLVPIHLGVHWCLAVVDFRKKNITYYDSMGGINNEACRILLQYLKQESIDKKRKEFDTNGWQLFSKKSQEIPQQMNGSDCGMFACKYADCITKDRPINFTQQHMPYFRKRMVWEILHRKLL
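Test system: human SENP1 catalytic domain; medium: Tris pH 8 buffer plus EDTA, NaCl, BME, BSA, NP40, catalase; incubation: 50 min reaction at room temperature; technique: FRET, CFP and YFP emission; controls: no-enzyme low control and enzyme-plus-DMSO high control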
UCH37 DUB inh: blocks the human deubiquitinase UCH37 | 330,000 tested, 0.33% active | AID 588478 | inhibition, % (concentration not given with the values) | purified proteasome/UCH37, Ub-AMC cleavage fluorescence | Q9Y5K5;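 active = mean inhibition over replicate wells above about 20%, limit read from the data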;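 also: 0% = compound-free wells with enzyme and 100% = wells lacking proteasome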
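System: Proteasome-associated human UCH37 deubiquitinase; Input: 0.15 nM proteasome in added enzyme buffer; Also added: Ub-AMC substrate from 1 µM stock; Incubation: 30 min compound-proteasome preincubation then 25 min substrate reaction, room temperature; Detection: fluorescence, ex 355 nm, em 460 nm; Read-out: % inhibition of Ub-AMC cleavage fluorescence; Benchmarks: no-proteasome and no-compound wells.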
GRIN3A LBD mod: NR3A (human) ligand-binding domain modulation | NR3A LBD differential scanning fluorimetry, Tm shift; 0% = protein alone, 100% = glycine-bound protein | Tm shift relative to glycine control, % at 25 µM | 340,000 tested, 2.5% active | AID 1259313;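 active = melting temperature shift of at least 10% of the positive control shift, at one fixed dose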
* marks the source's active call; other numbers are inactive results.

What do the screens show for `N#CC(C#N)=NNc1ccc(S(N)(=O)=O)cc1`?
ATG4B inhibitor: 7; NadD block: 41*; SENP1 inh: 3; UCH37 DUB inh: 15; GRIN3A LBD mod: 10

What do the screens show for `CCC1(c2ccccc2)C(=O)NC(=S)NC1=O`?
ATG4B inhibitor: -5; NadD block: 1; SENP1 inh: 3; GRIN3A LBD mod: 11*

Results for COc1ccc(C=NN=C(N)N)cc1 ?
UCH37 DUB inh: 2

How did COC(=O)C1C(O)C(C)C(O)C(C)C=CC=C(C)C(=O)Nc2c(C)c(OC(C)=O)c3c(c2O)C(=O)C(C)=C2OCOC(=C23)C(C)=CC(C)(O)C(O)C(C)C1O (stereo unspecified) do in these assays?
UCH37 DUB inh: 16

How did CCC(=Nc1ccc2c(c1)CCC2)c1c(O)n(C)c(=O)n(C)c1=O do in these assays?
ATG4B inhibitor: 2; NadD block: -4; SENP1 inh: 0; UCH37 DUB inh: 2; GRIN3A LBD mod: 0

Results for O=C(Nc1cccnc1)c1c(O)c2c(n(Cc3ccccc3)c1=O)CCCC2 ?
ATG4B inhibitor: -10; NadD block: 5; SENP1 inh: 2; UCH37 DUB inh: -2; GRIN3A LBD mod: 1

Results for O=C(Nc1ccc(F)cc1)c1c(O)c2c(n(Cc3ccccc3)c1=O)CCCC2 ?
ATG4B inhibitor: -2; NadD block: 2; SENP1 inh: 3; UCH37 DUB inh: 3; GRIN3A LBD mod: 11*

Results for N#Cc1c(N=Cc2ccc(O)cc2O)sc2c1C1CCN2CC1 ?
UCH37 DUB inh: 6

Results for CC(=Nc1ccc2c(c1)CCC2)c1c(O)n(C)c(=O)n(C)c1=O ?
ATG4B inhibitor: -7; NadD block: -2; SENP1 inh: -3; UCH37 DUB inh: 32*; GRIN3A LBD mod: 0

Results for CNC(=O)Oc1ccc(-c2cn3cc(C)ccc3n2)cc1 ?
ATG4B inhibitor: -1; NadD block: 2; SENP1 inh: 2; UCH37 DUB inh: -31; GRIN3A LBD mod: 24*

How did COC(=O)c1ccc(NC(=O)CSc2nc3ccc(N4C(=O)C5C6C=CC(C6)C5C4=O)cc3s2)cc1 (stereo unspecified) do in these assays?
ATG4B inhibitor: -12; NadD block: 4; SENP1 inh: 2; UCH37 DUB inh: -2; GRIN3A LBD mod: 12*

How did CN1C(=O)C(Cc2ccccc2)C(=O)N(C)C1=O do in these assays?
ATG4B inhibitor: -6; NadD block: 1; SENP1 inh: -2; GRIN3A LBD mod: 10

Results for C=CCNC(=S)Nc1ccc(OC(=O)Nc2ccc(Cl)c(Cl)c2)cc1 ?
ATG4B inhibitor: 9; NadD block: -6; SENP1 inh: 3; GRIN3A LBD mod: 21*

Results for O=c1c2ccccc2nc(-c2ccccc2)n1-n1cccc1 ?
ATG4B inhibitor: 10; NadD block: -4; SENP1 inh: 1; UCH37 DUB inh: 24*; GRIN3A LBD mod: 11*

How did C[C@]12C=CC(=O)C=C1CC[C@@H]1[C@@H]2CC[C@]2(C)C(=O)CC[C@@H]12 do in these assays?
ATG4B inhibitor: -22; NadD block: -5; SENP1 inh: 1; GRIN3A LBD mod: -2

How did C=CCCC1(C2=CCCCC2)C(=O)NC(=O)NC1=O do in these assays?
ATG4B inhibitor: -2; NadD block: 0; SENP1 inh: -5; GRIN3A LBD mod: 15*

How did O=C(Nc1ccc(Cl)c(Cl)c1)c1ccco1 do in these assays?
ATG4B inhibitor: 5; NadD block: -2; SENP1 inh: 2; UCH37 DUB inh: -1; GRIN3A LBD mod: 5

What do the screens show for `CCCCOc1ccc(CC2C(=O)N(C)C(=O)N(C)C2=O)cc1`?
ATG4B inhibitor: 0; NadD block: -2; SENP1 inh: 0; UCH37 DUB inh: 29*; GRIN3A LBD mod: 0

How did CCC1(c2ccccc2)C(=O)NC(=O)NC1=O do in these assays?
ATG4B inhibitor: 1; NadD block: 1; SENP1 inh: 1; UCH37 DUB inh: 2; GRIN3A LBD mod: 0

What do the screens show for `CC12CC[C@H]3[C@@H](CCC4(O)C[C@H](O)CCC34C=NNC(=O)c3ccc(O)cc3)C1(O)CCC2C1=CC(=O)OC1` (stereo partly specified)?
UCH37 DUB inh: 0

How did C[C@]12CCC(=O)C(O)=C1CC[C@@H]1[C@@H]2CC[C@]2(C)C(=O)CC[C@@H]12 do in these assays?
ATG4B inhibitor: -2; NadD block: -2; SENP1 inh: 1; UCH37 DUB inh: 1; GRIN3A LBD mod: 12*
